pIC50: −log10 of the molar value. In brackets after ≈: the same amount, converted by molar mass.
Key:
[1] = tested on: Mycobacterium tuberculosis; experiment: Antitubercular activity against Mycobacterium tuberculosis H37Rv after 5 days by microplate alamar blue assay; format: functional; conditions: for MIC: Mycobacterium tuberculosis, H37Rv, 120 h
How it was run: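 Middlebrook 7H9 broth; serial dilutions of 0.2–100 μg/mL made in the plate. Incubated at 37°C for 5 days, then 1:1 alamar blue/10% Tween 80 added and incubated 24 h. MIC is the lowest concentration that prevents the blue-to-pink change. Ethambutol and rifampicin were standards.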

[2] = Cytotoxicity against human A549 cells assessed as decrease in cell viability after 72 hrs by MTT assay; format: toxicity, cell-based
How it was run: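 Human A549 lung adenocarcinoma cells; viability read as cellular MTT conversion to formazan in a non-radioactive cell proliferation kit. Cisplatin was the positive control. IC50 values are means ± SEM of three independent experiments.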

[3] = molecular target: T1, Enoyl-[acyl-carrier-protein] reductase [NADH] (Mycobacterium tuberculosis, UniProt P9WGR1); experiment: Inhibition of His6-tagged recombinant Mycobacterium tuberculosis InhA expressed in protease-deficient Escherichia coli (BL21) using trans-2-dodecenoyl-coenzyme A as substrate assessed as NADH oxidation
T1 sequence (P9WGR1 whole entry): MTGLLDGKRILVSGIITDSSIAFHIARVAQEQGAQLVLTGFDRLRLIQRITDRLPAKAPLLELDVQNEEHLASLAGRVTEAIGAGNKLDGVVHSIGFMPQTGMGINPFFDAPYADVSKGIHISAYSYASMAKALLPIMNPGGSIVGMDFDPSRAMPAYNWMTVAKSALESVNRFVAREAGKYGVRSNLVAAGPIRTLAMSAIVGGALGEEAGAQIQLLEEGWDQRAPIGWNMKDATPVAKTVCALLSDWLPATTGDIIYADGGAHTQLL
How it was run: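 InhA-6xHis from E. coli BL21 (pHAT5/InhA), induced overnight with 1 mM IPTG at 20°C, purified on Ni-NTA and desalted. Assay at 25°C in 30 mM PIPES, 150 mM NaCl, pH 6.8, with 250 μM NADH, 50 μM DDCoA and 5% DMSO final. Compound screened at 50 μM. % inhibition taken from slopes with and without inhibitor. Triclosan was the reference.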

| SMILES | -logMIC [1] | MIC [1] | IC50 at 72 h [2] | pIC50 [3] |
| --- | --- | --- | --- | --- |
| C/C(=N\NC(=O)c1ccc(-n2cccc2)cc1)C(=O)Nc1ccc(F)cc1 | 5.2 | 6.25 mg/L (≈ 17.2 µM) | – | – |
| COc1cccc(NC(=O)/C(C)=N/NC(=O)c2ccc(-n3cccc3)cc2)c1 | 4.3 | 50 mg/L (≈ 133 µM) | – | – |
| C/C(CCC(=O)Nc1ccc(Br)cc1)=N\NC(=O)c1ccc(-n2cccc2)cc1 | 5.2 | 6.25 mg/L (≈ 13.8 µM) | – | – |
| C/C(=N\NC(=O)c1ccc(-n2cccc2)cc1)C(=O)Nc1cccc(F)c1 | 4.58 | 12.5 mg/L (≈ 34.3 µM) | – | – |
| C/C(=N\NC(=O)c1ccc(-n2cccc2)cc1)C(=O)Nc1cc(Cl)cc(Cl)c1 | 4.9 | 12.5 mg/L (≈ 30.1 µM) | – | – |
| C/C(CCC(=O)Nc1ccccc1)=N\NC(=O)c1ccc(-n2cccc2)cc1 | 4.3 | 50 mg/L (≈ 134 µM) | – | – |
| C/C(CCC(=O)Nc1ccccc1Cl)=N\NC(=O)c1ccc(-n2cccc2)cc1 | 4.6 | 25 mg/L (≈ 61.1 µM) | – | – |
| C/C(=N\NC(=O)c1ccc(-n2cccc2)cc1)C(=O)Nc1cccc(Br)c1 | 4.9 | 12.5 mg/L (≈ 29.4 µM) | – | – |
| C/C(=N\NC(=O)c1ccc(-n2cccc2)cc1)C(=O)Nc1cc(Br)cc(Br)c1 | 4.9 | 12.5 mg/L (≈ 24.8 µM) | – | – |
| C/C(=N\NC(=O)c1ccc(-n2cccc2)cc1)C(=O)Nc1ccc(Br)cc1 | 5.5 | 3.12 mg/L (≈ 7.34 µM) | 441 µM | – |
| C/C(=N\NC(=O)c1ccc(-n2c(C)ccc2C)cc1)C(=O)Nc1c(Cl)cccc1Cl | 4 | 100 mg/L (≈ 226 µM) | – | – |
| C/C(CCC(=O)Nc1ccc(Cl)cc1)=N\NC(=O)c1ccc(-n2cccc2)cc1 | 5.5 | 3.12 mg/L (≈ 7.63 µM) | 406 µM | – |
| C/C(=N/NC(=O)c1ccc(-n2cccc2)cc1)C(N)=O | 4.3 | 50 mg/L (≈ 185 µM) | – | – |
| COc1ccc(NC(=O)/C(C)=N/NC(=O)c2ccc(-n3cccc3)cc2)cc1 | 4.3 | 50 mg/L (≈ 133 µM) | – | – |
| C/C(CCC(=O)Nc1cccc(Br)c1)=N\NC(=O)c1ccc(-n2cccc2)cc1 | 4.9 | – | – | – |
| C/C(=N\NC(=O)c1ccc(-n2cccc2)cc1)C(=O)Nc1c(Cl)cccc1Cl | 4.6 | 25 mg/L (≈ 60.2 µM) | – | – |
| C/C(CCC(=O)Nc1cc(Cl)cc(Cl)c1)=N\NC(=O)c1ccc(-n2cccc2)cc1 | 4.6 | 25 mg/L (≈ 56.4 µM) | – | – |
| C/C(CCC(=O)Nc1cccc(F)c1)=N\NC(=O)c1ccc(-n2cccc2)cc1 | 4.6 | 12.5 mg/L (≈ 31.9 µM) | – | – |
| C/C(CCC(=O)Nc1cccc(Cl)c1)=N\NC(=O)c1ccc(-n2cccc2)cc1 | – | 12.5 mg/L (≈ 30.6 µM) | – | – |
| C/C(CCC(=O)Nc1ccc(F)cc1)=N\NC(=O)c1ccc(-n2cccc2)cc1 | 5.5 | 3.12 mg/L (≈ 7.95 µM) | 438 µM | 5.11 |
| C/C(CCC(=O)Nc1ccccc1F)=N\NC(=O)c1ccc(-n2cccc2)cc1 | 4.6 | 25 mg/L (≈ 63.7 µM) | – | – |
| C/C(=N\NC(=O)c1ccc(-n2cccc2)cc1)C(=O)Nc1ccccc1F | 4.3 | 25 mg/L (≈ 68.6 µM) | – | – |
| C/C(=N\NC(=O)c1ccc(-n2c(C)ccc2C)cc1)C(=O)Nc1ccc(Br)cc1 | 5.2 | 6.25 mg/L (≈ 13.8 µM) | – | – |
| COc1ccc(NC(=O)/C(C)=N/NC(=O)c2ccc(-n3c(C)ccc3C)cc2)cc1 | 4.6 | 25 mg/L (≈ 61.8 µM) | – | – |
| COc1ccccc1NC(=O)CC/C(C)=N/NC(=O)c1ccc(-n2cccc2)cc1 | 4 | 100 mg/L (≈ 247 µM) | – | – |
| CC[C@@H](CO)NCCN[C@@H](CC)CO [ETHAMBUTOL] | – | 0.5 mg/L (≈ 2.45 µM) | – | – |
| NNC(=O)c1ccncc1 [ISONIAZID] | – | – | > 450 µM | – |
| CO[C@H]1/C=C/O[C@@]2(C)Oc3c(C)c(O)c4c(O)c(c(/C=N/N5CCN(C)CC5)c(O)c4c3C2=O)NC(=O)/C(C)=C\C=C\[C@H](C)[C@H](O)[C@@H](C)[C@@H](O)[C@@H](C)[C@H](OC(C)=O)[C@@H]1C [RIFAMPIN] | – | 0.4 mg/L (≈ 0.486 µM) | – | – |

Reference: ChEMBL document CHEMBL3853305, “Synthesis, characterization and antitubercular activities of novel pyrrolyl hydrazones and their Cu-complexes” (Eur J Med Chem, 2016)
